Test results as given in the RNAGym collection of RNA variant scans (doi:10.1126/science.aae0568).
Fewer inactive variants are shown than the library holds.

B1: tRNA (parent)
chain: GUUCCGUUGGCGUAAUGGUAACGCGUCUCCCUCCUAAGGAGAAGACUGCGGGUUCGAGUCCCGUACGGAACG

Variants of: B1
Test: yeast fitness relative to wild type (ratio to wild type); higher = fitter; tRNA-Arg(CCU), competitive growth, 37 C, YPD
Summary of the method: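 A pool of Saccharomyces cerevisiae strains, each with a tRNA-Arg(CCU) gene variant at the native genomic locus, was competed in YPD at 37°C for 24 hours across six parallel replicates. The variants had been chemically synthesised at a 3% per-site mutation rate over 69 sites, and gene amplicons before and after competition were read by 100-nucleotide paired-end sequencing. Darwinian fitness relative to wild type rested on changes in genotype frequencies. Genotypes required ≥ 100 starting reads, and estimates < 0.5 were set to 0.5.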

Variant | yeast fitness
U26G G44A A69U | 0.673
C27A C34U A42C U53G | ≤ 0.5
U26A U35C A45U | 0.746
C27A C30A U35C C46G | ≤ 0.5
U26G A45G C46U U53G C66U A69U | 0.582
U26C C30G C61U A70G | 0.689
C27A C46U G52A | 0.644
C27A C33A C46A G63C | ≤ 0.5
U26C A37C A40U A57C U64G | ≤ 0.5
U26C G48A C55U | 0.561
U26G U32A G63A | ≤ 0.5
U26G A65G | 0.971
U26C C46A C61U G67A | ≤ 0.5
C27A A36C A42U U64G | ≤ 0.5
U26C U35C C49U A57U | 0.656
C27A C31G A57C U64A G68A | ≤ 0.5
U26C G38A A43C A65C | ≤ 0.5
C27A C30U C33G | 0.634
U26G U35A A69G A70G | 0.732
C27A C33G A45C | 0.53
U26G C60A | 0.593
C27A A37C | 0.597
C27A A37G | 0.737
U26C U32C A37G C49G | ≤ 0.5

Variant | yeast fitness
C27A A42U G67C A69C | 0.726
U26C A45U U53A U59A | 0.512
U26C A70C | 0.797
U26C A70U | 0.926
U26C U28C A36C | ≤ 0.5
C27A A70G | 0.857
U26C G56C A57C | ≤ 0.5
U26C A36C G56C | 0.633
U26A U64C | 0.856
C27A C31G C46U | 0.621
U26G A70C | 0.924
U26C C27G G68C | ≤ 0.5
U26G A42C C61U | 0.684
C27A A42C A57G | ≤ 0.5
U26C G39A U59C | 0.604
C27A C31G C61U | 0.669
C27A C30A A43C C62G | ≤ 0.5
C27A C31G | 0.957
U26G U35A | 0.589
U26G U35C | 0.657
U26C A43U G48C C60G | ≤ 0.5
U26G A36G A70G | 0.652
U26A U53A | 0.557
U26A U53G | 0.704

Variant | yeast fitness
U26C G50A U59A G67C | ≤ 0.5
U26C C33G A42C G67C | ≤ 0.5
C27A A42C G67C A69C | ≤ 0.5
C27A C33U G44C A45U G50C G67A | ≤ 0.5
U26G A36G G68A A69G | 0.626
C27A A45G | 0.874
C27A A45C | 0.796
C27A A42C C60U | ≤ 0.5
U26G C61U | 0.864
U26C C29U G63A | 0.672
C27A A36U A37U A65G | ≤ 0.5
C27A C34G A40G A65G | 0.799
U26C C33A A40U | 0.668
U26G U32C | 0.821
U26G C27U A69U | 0.696
U26C A37G C60A | ≤ 0.5
U26C U47C | 0.952
U26C U32C C66U | 0.676
U26C U35A U47A U54A | ≤ 0.5
U26C A40U | 0.846
U26C A40C | 0.941
U26C A40U C60U A69C | 0.535
U26C C27U | 1.02
U26C C27G | 0.588

Variant | yeast fitness
C27A C33A A42U | 0.619
C27A C31A C46G | 0.688
U26C C31U C46A G48C A57U | 0.649
U26G A37C A42G G44C A45G | ≤ 0.5
U26C G48A | 1.05
U26C G39C C55A C60G | ≤ 0.5
U26C G63C | 0.76
C27A A45U C60G A65U | 0.54
U26A U35G A37U G56C A65G | ≤ 0.5
C27A C34U A42U G50C G58A G68C A69G | ≤ 0.5
C27A C31A A37C C46G | ≤ 0.5
U26G C61U G63C A65G | 0.799
U26G U28A U53A | ≤ 0.5
C27A A40G A42U C61G | ≤ 0.5
U26C C27G C34U A37U A43G A45G | ≤ 0.5
C27A A40C A45U A57U A70U | 0.588
C27A C34G G38A G63C | ≤ 0.5
C27A C34U | 0.598
U26C C33G U54C | ≤ 0.5
U26G C33G C34G A40U G68A | ≤ 0.5
C27A C46U A70U | 0.733
U26C U28C A70G | 0.73
U26C G39A | 0.698
C27A A45C C49A C61U | ≤ 0.5

Variant | yeast fitness
U26G G39A C46G G68A | 0.522
C27A C31U C33A A42U G67A | ≤ 0.5
U26C A37U U54A | ≤ 0.5
U26A U54A A70U | 0.69
U26C C31U C49U C66G | ≤ 0.5
U26C A37G A69U | 0.665
U26C C33U C55U C60U | ≤ 0.5
U26C C34A | 0.817
U26C C29G C49U A69U | 0.588
C27A C30G C49U G56C C66U | ≤ 0.5
U26C A45U | 0.716
U26C C62U | 0.823
U26C U47G G50C C66A | 0.685
U26G C34U C49A G51A A69U | ≤ 0.5
C27A A43C U47C | 0.594
C27A C29U C46A | 0.684
U26C A36C U64A A70C | ≤ 0.5
U26G C31G U32A | 0.691
U26C C27A C34U G41A | ≤ 0.5
C27A A37C A43G C55G | ≤ 0.5
U26C C30U C60A | ≤ 0.5
U26G A37C A42G G44C A45G C49U A65U | ≤ 0.5
U26G G56A G68U A69U | ≤ 0.5
U26A U47G | 0.661

Variant | yeast fitness
U26A U47C | 0.994
U26C G51C | 0.663
U26C C33G A42C | 0.537
U26C A65C | 0.819
U26C A65G | 0.932
U26C A65U | 0.896
C27A C31G A45C C55U | ≤ 0.5
U26G C27U A70U | ≤ 0.5
U26C A37G | 0.634
C27A C31G A65U | 0.679
U26G C27G U47A C62U | ≤ 0.5
U26G C31U U54A | 0.569
C27A A45C G68A | 0.619
U26C U59G | 0.862
U26G C66G | 0.677
U26G G44C G58A G68C | 0.529
U26C C34G A70C | ≤ 0.5
U26G G56A G67A | 0.529
U26C C61U U64A | 0.526
U26G G67A | 0.81
C27A A42G U54C | ≤ 0.5
C27A C31A G52A U54C G58C A70G | ≤ 0.5
C27A C31A C49U G58C C62U U64A | ≤ 0.5
U26A U35A G48C | ≤ 0.5

Variant | yeast fitness
U26G U28A | 0.62
C27A C30U C33G A37C A57U | ≤ 0.5
U26A U32C A57C C62U | ≤ 0.5
C27A A40C C46A | 0.597
U26C C31A G38C | 0.529
U26C A36C A65U G68A | ≤ 0.5
U26C C46A U47G G50A A69U | ≤ 0.5
U26C C27G C60U | ≤ 0.5
C27A C31G A65U A70G | ≤ 0.5
U26C A43U | 0.884
U26G C55G A65C A70U | ≤ 0.5
U26C A40C A43G G44A | ≤ 0.5
C27A C34U C62U U64C | ≤ 0.5
U26C C46G G63A | ≤ 0.5
C27A A36G C46A G50A G51C | ≤ 0.5
C27A A36U | 0.802
U26C G41C C46A | 0.627
C27A C33G | 0.711
C27A C33U | 0.799
U26C A42C A70C | 0.757
C27A A37U C60U G63A | 0.707
U26C C66G A69C | ≤ 0.5
U26C G44A A70U | 0.657
